Legend:
[1] = Plasma concentration in Sprague-Dawley rat at 10 mg/kg administered via oral gavage measured after 1 day by HPLC-MS/MS analysis; format: ADME, organism-based
VCaP = experiment: Antiproliferative activity against human VCaP cells expressing androgen receptor splice variants assessed as decrease in cell viability after 5 days by trypan blue exclusion assay; format: functional, cell-based; conditions: 120 h
PC-3 [2] = experiment: Induction of apoptosis in human PC3 cells assessed as late apoptotic/necrotic cells at 15 uM after 16 hrs by F2N12S/CYTOX AADvanced double staining-based flow cytometric method (reference value: 3%); format: functional
PC-3 [3] = experiment: Induction of apoptosis in human PC3 cells assessed as early apoptotic cells at 30 uM after 16 hrs by F2N12S/CYTOX AADvanced double staining-based flow cytometric method (reference value: 2%); format: functional
[4] = Antiproliferative activity against human LNCaP95 cells expressing androgen receptor splice variants assessed as decrease in cell viability after 5 days by trypan blue exclusion assay; format: functional, cell-based; conditions: LNCaP-95, 120 h
LNCaP [5] = experiment: Potency index, ratio of curcumin IC50 to test compound IC50 for human LNCAP cells; format: functional
DU-145 [6] = experiment: Antiproliferative activity against human DU145 cells assessed as decrease in cell viability after 3 days by WST assay; format: functional, cell-based; conditions: DU-145, 72 h
How it was run: (§1)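 Cells were seeded at 3,200 per well. PC-3 and LNCaP were grown in RPMI-1640 and DU-145 in EMEM, each with 10% FBS and 1% penicillin/streptomycin, at 37 °C and 5% CO2. Cells were exposed for 3 days to at least five concentrations, with DMSO as vehicle control. WST-1 reagent was then added for 3 h at 37 °C and absorbance read at 430 nm. IC50 came from linear inhibition, averaged over triplicates.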

PC-3 [7] = experiment: Induction of apoptosis in human PC3 cells assessed as viable cells at 20 uM after 16 hrs by F2N12S/CYTOX AADvanced double staining-based flow cytometric method (reference value: 95%); format: functional; conditions: PC-3, 16 h, read-out: Activity
CWR22R = experiment: Antiproliferative activity against human 22Rv1 cells expressing androgen receptor splice variants assessed as decrease in cell viability after 5 days by trypan blue exclusion assay; format: functional, cell-based; conditions: 22Rv1, 120 h
PC-3 [8] = experiment: Induction of apoptosis in human PC3 cells assessed as late apoptotic/necrotic cells at 40 uM after 16 hrs by F2N12S/CYTOX AADvanced double staining-based flow cytometric method (reference value: 3%); format: functional
PC-3 [9] = experiment: Induction of apoptosis in human PC3 cells assessed as viable cells at 15 uM after 16 hrs by F2N12S/CYTOX AADvanced double staining-based flow cytometric method (reference value: 95%); format: functional; conditions: PC-3, 16 h, read-out: Activity
[10] = AUC in Sprague-Dawley rat at 10 mg/kg administered via oral gavage by HPLC-MS/MS analysis; format: ADME, organism-based; conditions: in vivo
PC-3 [11] = experiment: Induction of apoptosis in human PC3 cells assessed as early apoptotic cells at 15 uM after 16 hrs by F2N12S/CYTOX AADvanced double staining-based flow cytometric method (reference value: 2%); format: functional
[12] = Retention time of the compound; format: physicochemical
[13] = Plasma concentration in Sprague-Dawley rat at 10 mg/kg administered via oral gavage measured at 6 hrs by HPLC-MS/MS analysis; format: ADME, organism-based
PC-3 [14] = experiment: Induction of apoptosis in human PC3 cells assessed as late apoptotic/necrotic cells at 5 uM after 16 hrs by F2N12S/CYTOX AADvanced double staining-based flow cytometric method (reference value: 3%); format: functional
[15] = Drug metabolism in human liver microsomes assessed as (1Z,4E)-1-(1-sec-butyl-1H-imidazol-2-yl)-1-hydroxy-5-(2-methyl-4-(trifluoromethyl)thiazol-5-yl)penta-1,4-dien-3-one formation at 10 mM after 60 mins by UHPLC analysis; format: ADME, microsome
How it was run: (§2)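 Pooled human liver microsomes in potassium phosphate buffer (pH 7.4) with NADPH solutions A and B were preincubated for 5 min at 37 °C. Compound was then added from a 10 mM stock (3 μL into 300 μL total) and incubated 60 min at 37 °C. Reactions were quenched with an equal volume of methanol and centrifuged (10,000 × g, 4 min, 4 °C). Supernatant went to UHPLC–high-resolution MS for metabolite identification.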

PC-3 [16] = experiment: Induction of apoptosis in human PC3 cells assessed as viable cells at 5 uM after 16 hrs by F2N12S/CYTOX AADvanced double staining-based flow cytometric method (reference value: 95%); format: functional; conditions: PC-3, 16 h, read-out: Activity
PC-3 [17] = experiment: Induction of apoptosis in human PC3 cells assessed as early apoptotic cells at 5 uM after 16 hrs by F2N12S/CYTOX AADvanced double staining-based flow cytometric method (reference value: 2%); format: functional
[18] = Plasma concentration in Sprague-Dawley rat at 10 mg/kg administered via oral gavage measured at 3 hrs by HPLC-MS/MS analysis; format: ADME, organism-based
Rattus norvegicus = experiment: Acute toxicity in Sprague-Dawley rat at 10 mg/kg administered via oral gavage; format: organism-based; conditions: in vivo
How it was run: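 Male Sprague-Dawley rats (250–300 g, n = 4) each received a single 10 mg/kg oral gavage dose. The vehicle was 5% DMSO, 40% polyethylene glycol 400 and 55% saline. Blood was drawn from the lateral tail vein at 1, 3, 6 and 24 h for plasma drug levels. Toxicity was scored as observed deaths after dosing.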

[19] = Plasma concentration in Sprague-Dawley rat at 10 mg/kg administered via oral gavage measured at 1 hr by HPLC-MS/MS analysis; format: ADME, organism-based
[20] = Cmax in Sprague-Dawley rat at 10 mg/kg administered via oral gavage by HPLC-MS/MS analysis; format: ADME, organism-based; parameters: dose 10 mg/kg, route oral; conditions: in vivo
PC-3 [21] = experiment: Cell cycle arrest in human PC3 cells assessed as accumulation at G0/G1 phase at 5 uM after 24 hrs by propidium iodide staining-based flow cytometric method (reference value: 59 to 62%); format: functional
PC-3 [22] = experiment: Cell cycle arrest in human PC3 cells assessed as accumulation at G2 phase at 5 uM after 24 hrs by propidium iodide staining-based flow cytometric method (reference value: 24%); format: functional
PC-3 [23] = experiment: Induction of apoptosis in human PC3 cells assessed as late apoptotic/necrotic cells at 30 uM after 16 hrs by F2N12S/CYTOX AADvanced double staining-based flow cytometric method (reference value: 3%); format: functional
PC-3 [24] = experiment: Cell cycle arrest in human PC3 cells assessed as accumulation at G0/G1 phase at 5 uM after 16 hrs by propidium iodide staining-based flow cytometric method (reference value: 51 to 52%); format: functional
LNCaP [25] = experiment: Antiproliferative activity against human LNCAP cells assessed as decrease in cell viability after 3 days by WST assay; format: functional, cell-based; conditions: 72 h; how it was run: as §1
[26] = Tmax in Sprague-Dawley rat at 10 mg/kg administered via oral gavage by HPLC-MS/MS analysis; format: ADME, organism-based; conditions: in vivo
DU-145 [27] = experiment: Potency index, ratio of curcumin IC50 to test compound IC50 for human DU145 cells; format: functional
PC-3 [28] = experiment: Induction of apoptosis in human PC3 cells assessed as late apoptotic/necrotic cells at 10 uM after 16 hrs by F2N12S/CYTOX AADvanced double staining-based flow cytometric method (reference value: 3%); format: functional
[29] = Drug metabolism in human liver microsomes assessed as (1E,4E)-1-(1-sec-butyl-4-hydroxy-1H-imidazol-2-yl)-5-(2-methyl-4-(trifluoromethyl)thiazol-5-yl)penta-1,4-dien-3-one formation at 10 mM after 60 mins by UHPLC analysis; format: ADME, microsome; how it was run: as §2

CCC(C)n1ccnc1/C=C/C(=O)/C=C/c1sc(C)nc1C(F)(F)F (configuration not stated)
concentration at 24 h [1]: 230 ng/mL
IC50 (VCaP): 350 nM
Activity (PC-3 [2]): 33%
Activity (PC-3 [3]): 20%
IC50 [4]: 370 nM
Ratio IC50 (LNCaP [5]): 62
IC50 (DU-145 [6]): 350 nM
viability at 20 µM (PC-3 [7]): 51%
IC50 (CWR22R): 850 nM
Activity (PC-3 [8]): 53%
viability at 15 µM (PC-3 [9]): 54%
AUC [10]: 24700 ng·h/mL
Activity (PC-3 [11]): 13%
Retention_time [12]: 4.35 min
concentration at 6 h [13]: 1940 ng/mL
Activity (PC-3 [14]): 39%
Drug metabolism [15]: Metabolite_Detected
viability at 5 µM (PC-3 [16]): 50%
Activity (PC-3 [17]): 11%
concentration at 3 h [18]: 672 ng/mL
Activity (Rattus norvegicus): Non-Toxic
concentration at 1 h [19]: 361 ng/mL
Cmax [20]: 5.27 µM
Activity (PC-3 [21]): 66%
Activity (PC-3 [22]): 21%
Activity (PC-3 [23]): 46%
Activity (PC-3 [24]): 68%
IC50 (LNCaP [25]): 220 nM
Tmax [26]: 6 h
Ratio IC50 (DU-145 [27]): 75
Activity (PC-3 [28]): 37%
Drug metabolism [29]: Metabolite_Detected
